Test results published in ChEMBL document CHEMBL4665870, “RNA drug discovery: Conformational restriction enhances specific modulation of the T-box riboswitch function” (Bioorg Med Chem, 2020).
The source made the active and inactive calls. No cut-off for these calls is given here.

Key:
[1] = Induction of tRNA-5'TAMRA-antiterminator RNA (unknown origin) complex disruption using fluorescently-labeled AM at 100 uM by fluorescence anisotropy monitored complex disruption assay
In short: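 Fluorescence anisotropy of 100 nM 5′-TAMRA-AM with 2.5 μM tRNA and 100 μM ligand (n = 3). Controls were AM alone (r−) and AM plus tRNA (r+), run in replicate. Significance assessed by unpaired t-test.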

[2] = Effect on HEX-antiterminator RNA-DABCYL (unknown origin) thermal stability at 100 uM by measuring fluorescence by AriaMx Real-Time PCR system
In short: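 100 nM fluorophore–quencher 5′-HEX-AM-3′-DABCYL with 100 μM ligand in 10 mM sodium phosphate, 0.01 mM EDTA, pH 6.5, 5% DMSO. Fluorescence read (ex 535 nm / em 555 nm) while heating 40–90 °C. Tm taken from the first derivative of the raw data.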

[3] = tested on: T-box riboswitch antiterminator RNA (Bacillus subtilis); assay: Binding affinity to 5'TAMRA antiterminator C11U RNA (unknown origin) assessed as structural changes by fluorescence-monitored ligand binding assay relative to bulge deletion AM
[4] = Inhibition of tRNA-induced Escherichia coli RNA polymerase mediated T-box riboswitch transcription readthrough assessed as riboswitch function in presence of RTprb and dsDNA at 100 uM by fluorescence-monitored in vitro transcription assay
In short: (§1)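 In vitro transcription with 10 nM DNA template and 0.05 U/μL E. coli RNA polymerase sigma-saturated holoenzyme. Readout by 100 nM molecular beacon, with or without 30 nM tRNA and 100 μM ligand, at 28 °C. Readthrough = fluorescence at 6 h minus 0 min. Triplicates, unpaired t-test.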

[5] = Binding affinity to 5'TAMRA-antiterminator RNA (unknown origin) assessed as structural changes by fluorescence-monitored ligand binding assay relative to bulge deletion AM
[6] = Inhibition of tRNA-induced Escherichia coli RNA polymerase mediated T-box riboswitch transcription readthrough assessed as overall transcription in presence of RTprb and dsDNA at 100 uM by fluorescence-monitored in vitro transcription assay; in short: as §1

Compound	Activity [1]	Activity [2]	Activity [3]	inhibition [4]	Activity [5]	inhibition [6]
O=C(Cc1ccccc1)OC[C@H]1OC(=O)N2CCc3c(-c4ccccc4)nnn3C[C@H]12	inactive	inactive	inactive	Active	Active	inactive
O=C(Cc1ccccc1)OC[C@@H]1OC(=O)N2CCc3c(-c4ccccc4)nnn3C[C@@H]12	inactive	inactive	Active	Active	Active	inactive
O=C(Cc1ccccc1)OC[C@H]1OC(=O)N[C@@H]1CN1CCN(c2ccccc2)CC1	–	–	–	Active	–	inactive
CC(=O)c1ccc(NC(=O)OC[C@H]2OC(=O)N[C@@H]2CN2CCN(c3ccccc3)CC2)cc1	–	–	–	Active	–	inactive
CC(=O)c1ccc(NC(=O)OC[C@@H]2OC(=O)N[C@H]2CN2CCN(c3ccccc3)CC2)cc1	–	–	–	Active	–	inactive
CC(=O)c1ccc(NC(=O)OC[C@@H]2OC(=O)N3CCc4c(-c5ccccc5)nnn4C[C@@H]23)cc1	-20%	inactive	Active	Active	Active	inactive
CC(=O)c1ccc(NC(=O)OC[C@H]2OC(=O)N3CCc4c(-c5ccccc5)nnn4C[C@H]23)cc1	-28%	inactive	Active	Active	Active	inactive
O=C(Cc1ccccc1)OC[C@@H]1OC(=O)N[C@H]1CN1CCN(c2ccccc2)CC1	–	–	–	Active	–	inactive
